Results taken from ChEMBL document CHEMBL1130826, “Novel constrained CCK-B dipeptoid antagonists derived from pipecolic acid” (Bioorg Med Chem Lett, 1998).

Experiments:
[1] = target: T1, Cholecystokinin receptor type A (Cavia porcellus, UniProt Q63931); assay: Binding affinity against CCK-A receptor in guinea pig pancreatic membranes; assay type: cell membranes
T1 sequence (Q63931 whole entry): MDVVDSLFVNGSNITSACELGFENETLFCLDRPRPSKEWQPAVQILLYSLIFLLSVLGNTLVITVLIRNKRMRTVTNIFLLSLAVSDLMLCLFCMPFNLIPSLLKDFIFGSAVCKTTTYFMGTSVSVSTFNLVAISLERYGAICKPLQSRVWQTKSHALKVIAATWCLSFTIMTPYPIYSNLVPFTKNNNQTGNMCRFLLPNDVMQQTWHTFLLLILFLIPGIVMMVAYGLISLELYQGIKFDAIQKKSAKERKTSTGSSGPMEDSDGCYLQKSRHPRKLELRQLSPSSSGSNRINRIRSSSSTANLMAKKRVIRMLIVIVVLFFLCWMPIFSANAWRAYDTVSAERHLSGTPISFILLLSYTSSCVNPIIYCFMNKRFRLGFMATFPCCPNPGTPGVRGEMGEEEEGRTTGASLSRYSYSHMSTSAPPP
Method in brief: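 Ki from displacement of [3H]pCCK8 bound to guinea-pig pancreatic membranes (CCK-A receptor).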

[2] = target: T2, Gastrin/cholecystokinin type B receptor (Rattus norvegicus, UniProt P30553); assay: Capacity to inhibit [3H]-p CCK 8 binding to membrane preparations of CHO cells transfected with the rat CCK-B receptor; assay type: cell membranes
T2 sequence (P30553 whole entry): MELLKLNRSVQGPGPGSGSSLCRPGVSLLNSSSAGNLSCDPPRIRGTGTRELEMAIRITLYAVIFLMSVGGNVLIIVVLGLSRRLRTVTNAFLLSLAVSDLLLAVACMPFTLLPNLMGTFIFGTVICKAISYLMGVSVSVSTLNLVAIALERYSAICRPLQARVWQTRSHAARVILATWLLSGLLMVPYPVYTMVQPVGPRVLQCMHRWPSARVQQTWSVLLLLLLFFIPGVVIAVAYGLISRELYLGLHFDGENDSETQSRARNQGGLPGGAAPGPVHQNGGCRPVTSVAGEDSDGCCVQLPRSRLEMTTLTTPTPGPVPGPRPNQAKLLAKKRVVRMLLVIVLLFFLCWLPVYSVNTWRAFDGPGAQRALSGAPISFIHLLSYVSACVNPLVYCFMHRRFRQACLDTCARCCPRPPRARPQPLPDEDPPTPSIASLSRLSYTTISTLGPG
Method in brief: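 Ki from displacement of [3H]pCCK8 bound to membranes of CHO cells stably transfected with the rat CCK-B receptor.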

[3] = target: T2, Gastrin/cholecystokinin type B receptor; assay: Inhibitory activity against CCK-B receptor

Ki [1]	Ki [2]	IC50 [3]	SMILES
1700 nM	3400 nM		CC(Cc1c[nH]c2ccccc12)(NC(=O)OC1[C@H]2C[C@@H]3C[C@@H](C[C@H]1C3)C2)C(=O)N1CCC(C(=O)c2ccccc2)CC1 (stereo partly drawn)
	791 nM		C[C@](Cc1c[nH]c2ccccc12)(NC(=O)OC1C2CC3CC(C2)CC1C3)C(=O)N1CC[C@H](Oc2ccc(Cl)cc2Cl)C[C@H]1C(=O)O (stereo partly drawn)
3720 nM	175 nM		C[C@](Cc1c[nH]c2ccccc12)(NC(=O)OC1C2CC3CC(C2)CC1C3)C(=O)N1CC[C@H](Oc2ccc(Cl)cc2Cl)C[C@@H]1C(=O)O (stereo partly drawn)
	1540 nM		COC(=O)[C@H]1C[C@@H](Oc2ccc(Cl)cc2Cl)CCN1C(=O)[C@@](C)(Cc1c[nH]c2ccccc12)NC(=O)OC1C2CC3CC(C2)CC1C3 (stereo partly drawn)
	24 nM		C[C@](Cc1c[nH]c2ccccc12)(NC(=O)OC1C2CC3CC(C2)CC1C3)C(=O)N1C[C@H](OCc2ccccc2)C[C@@H]1C(=O)O (stereo partly drawn)
1060 nM			C[C@](Cc1c[nH]c2ccccc12)(NC(=O)OC1C2CC3CC(C2)CC1C3)C(=O)N(CCc1ccc(Cl)cc1)CC(=O)O (stereo partly drawn)
751 nM	15.3 nM	37.4 nM	C[C@](Cc1c[nH]c2ccccc12)(NC(=O)OC1C2CC3CC(C2)CC1C3)C(=O)N1C[C@H](Oc2ccc(Cl)cc2Cl)C[C@@H]1C(=O)O (stereo partly drawn)
	18.6 nM	389 nM	C[C@](Cc1c[nH]c2ccccc12)(NC(=O)OC1C2CC3CC(C2)CC1C3)C(=O)N1C[C@H](Oc2ccc(F)cc2F)C[C@@H]1C(=O)O (stereo partly drawn)
	789 nM		C[C@](Cc1c[nH]c2ccccc12)(NC(=O)OC1C2CC3CC(C2)CC1C3)C(=O)N1CC[C@@H](Oc2ccc(Cl)cc2Cl)C[C@@H]1C(=O)O (stereo partly drawn)
	812 nM		C[C@@](Cc1c[nH]c2ccccc12)(NC(=O)OC1C2CC3CC(C2)CC1C3)C(=O)N1CC[C@H](Oc2ccc(Cl)cc2Cl)C[C@@H]1C(=O)O (stereo partly drawn)
1060 nM	1680 nM	217 nM	C[C@@](Cc1c[nH]c2ccccc12)(NC(=O)OC1C2CC3CC(C2)CC1C3)C(=O)N1CC[C@H](Oc2ccc(Cl)cc2Cl)C[C@H]1C(=O)O (stereo partly drawn)
	543 nM		C[C@](Cc1c[nH]c2ccccc12)(NC(=O)OC1C2CC3CC(C2)CC1C3)C(=O)N1CC[C@@H](Oc2ccc(Cl)cc2Cl)C[C@H]1C(=O)O (stereo partly drawn)
	32.7 nM	507 nM	C[C@](Cc1c[nH]c2ccccc12)(NC(=O)OC1C2CC3CC(C2)CC1C3)C(=O)N1C[C@H](Oc2ccc([N+](=O)[O-])cc2)C[C@@H]1C(=O)O (stereo partly drawn)
	896 nM		C[C@@](Cc1c[nH]c2ccccc12)(NC(=O)OC1C2CC3CC(C2)CC1C3)C(=O)N1CC[C@@H](Oc2ccc(Cl)cc2Cl)C[C@H]1C(=O)O (stereo partly drawn)
	1040 nM		CC(Cc1c[nH]c2ccccc12)(NC(=O)OC1C2CC3CC(C2)CC1C3)C(=O)N1CC[C@@H](Oc2ccc(Cl)cc2Cl)C[C@@H]1C(=O)O (single isomer, unassigned)
